Results on 15 molecules are retold here after publication PMC12429009 (The FASEB Journal, 2025).

The data set “native gel or EMSA” deals with the molecule itself. In words: native gel or EMSA.
The nature of data set [1]: Oligomeric status by native PAGE. The format is physicochemical. The conditions noted are these: 15 μg protein, 10% native gel (legend: 12%), Coomassie blue. Put shortly:
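Purified untagged 14‐3‐3ζ WT and mutant apoproteins (E. coli‐expressed, Ni‐NTA plus size exclusion, TEV‐cleaved), buffer‐exchanged into 50 mM Na‐HEPES pH 8.0, 150 mM NaCl, 10% glycerol, then run under nondenaturing conditions. Migration read as monomer or dimer.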

In another data set the test system is 14‐3‐3. Particulars: ref 16 (Ramteke et al.); cited from earlier work.
Data set [2] has as its system FAM‐labeled peptides (mode2 phosphopeptide). In words: Peptide binding ability of 14‐3‐3ζ mutant proteins by fluorescence polarization. The conditions noted are these: FP; FAM‐labeled peptide 62.5 nM, protein 8 to 0.0625 μM, 25°C, 30 min. Put shortly:
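Untagged 14‑3‑3ζ mutants (E. coli BL21 DE3; Ni‑NTA, SEC, TEV cleavage) in 50 mM Na‑HEPES pH 8.0, 150 mM NaCl, 10% glycerol. Protein titrated 8 to 0.0625 μM against constant 62.5 nM N‑terminal FAM‑labeled phosphopeptide. Incubated 30 min at 25°C in the dark before anisotropy reading; K_D fitted.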
(In general: Fluorescence polarisation rises when a labelled molecule tumbles more slowly, as on binding a larger partner.)

In data set [3] the test system is 14‐3‐3ζ WT and mutant proteins. In words: ATPase activity. The format is biochemical, human. Particulars: 10 μM protein, 1 mM ATP, 37°C, 2 h; three independent experiments.

Entries after “also recorded” stand apart in the source; their conditions may differ.

B1: 14-3-3ζ E180A (natural protein, human, UniProt P63104 1-245, looked up)
chain: MDKNELVQKAKLAEQAERYDDMAACMKSVTEQGAELSNEERNLLSVAYKNVVGARRSSWRVVSSIEQKTEGAEKKQQMAREYREKIETELRDICNDVLSLLEKFLIPNASQAESKVFYLKMKGDYYRYLAEVAAGDDKKGIVDQSQQAYQEAFEISKKEMQPTHPIRLGLALNFSVFYYAILNSPEKACSLAKTAFDEAIAELDTLSEESYKDSTLIMQLLRDNLTLWTSDTQGDEAEAGEGGEN
In general, stoichiometry N refers to the number of molecules, sites or subunits per partner or assembly. With B1, the “stoichiometry N” value in the data set “native gel or EMSA” was 2.

B2: E131AN173V: 14‐3‐3ζ double mutant (protein)
chain: MDKNELVQKAKLAEQAERYDDMAACMKSVTEQGAELSNEERNLLSVAYKNVVGARRSSWRVVSSIEQKTEGAEKKQQMAREYREKIETELRDICNDVLSLLEKFLIPNASQAESKVFYLKMKGDYYRYLAAVAAGDDKKGIVDQSQQAYQEAFEISKKEMQPTHPIRLGLALVFSVFYYEILNSPEKACSLAKTAFDEAIAELDTLSEESYKDSTLIMQLLRDNLTLWTSDTQGDEAEAGEGGEN
modifications: left off: His6, end not stated, cleaved
For the molecule B2, the “migration on native PAGE / oligomeric state” value in data set [1] is “migrated as dimers”.

B3: R55A: 14‐3‐3ζ dimer interface mutant (protein)
chain: MDKNELVQKAKLAEQAERYDDMAACMKSVTEQGAELSNEERNLLSVAYKNVVGAARSSWRVVSSIEQKTEGAEKKQQMAREYREKIETELRDICNDVLSLLEKFLIPNASQAESKVFYLKMKGDYYRYLAEVAAGDDKKGIVDQSQQAYQEAFEISKKEMQPTHPIRLGLALNFSVFYYEILNSPEKACSLAKTAFDEAIAELDTLSEESYKDSTLIMQLLRDNLTLWTSDTQGDEAEAGEGGEN
modifications: left off: His6, end not stated, cleaved
Take B3: the “ATPase activity (earlier study)” value in the data set with 14‐3‐3 was “reduction in ATP binding and hydrolysis; also recorded: ATPase defective mutant; also recorded: decrease in the ATPase activity”. Besides, the “migration on native PAGE / oligomeric state” value in data set [1] is listed as “migrated as dimers”. Further, in data set [2], the “peptide binding of 14‐3‐3ζ mutant protein (in words)” value is listed as “bind all peptides with the same affinity as the WT”.

B4: Y82AN173V: 14‐3‐3ζ double mutant, monomer (protein)
chain: MDKNELVQKAKLAEQAERYDDMAACMKSVTEQGAELSNEERNLLSVAYKNVVGARRSSWRVVSSIEQKTEGAEKKQQMAREAREKIETELRDICNDVLSLLEKFLIPNASQAESKVFYLKMKGDYYRYLAEVAAGDDKKGIVDQSQQAYQEAFEISKKEMQPTHPIRLGLALVFSVFYYEILNSPEKACSLAKTAFDEAIAELDTLSEESYKDSTLIMQLLRDNLTLWTSDTQGDEAEAGEGGEN
modifications: left off: His6, end not stated, cleaved
Turning to B4, in data set [3], the “ATPase activity (in words, compared with WT)” value is given as “some ATPase activity (less than the WT)”; the “ATPase activity as percentage of the N173V mutant” value is reported as 20%; the “reduction in ATPase activity compared with N173V” value was 80%. For the same molecule, in data set [1], the “migration on native PAGE / oligomeric state” value was “could be monomeric in nature”.

B5: F117AN173V (protein)
chain: MDKNELVQKAKLAEQAERYDDMAACMKSVTEQGAELSNEERNLLSVAYKNVVGARRSSWRVVSSIEQKTEGAEKKQQMAREYREKIETELRDICNDVLSLLEKFLIPNASQAESKVAYLKMKGDYYRYLAEVAAGDDKKGIVDQSQQAYQEAFEISKKEMQPTHPIRLGLALVFSVFYYEILNSPEKACSLAKTAFDEAIAELDTLSEESYKDSTLIMQLLRDNLTLWTSDTQGDEAEAGEGGEN
modifications: left off: His6, end not stated, cleaved
As to B5, in data set [1], the “migration on native PAGE / oligomeric state” value is given as “migrated as dimers”.

B6: E180A: 14‐3‐3ζ amphipathic pocket mutant (protein)
chain: MDKNELVQKAKLAEQAERYDDMAACMKSVTEQGAELSNEERNLLSVAYKNVVGARRSSWRVVSSIEQKTEGAEKKQQMAREYREKIETELRDICNDVLSLLEKFLIPNASQAESKVFYLKMKGDYYRYLAEVAAGDDKKGIVDQSQQAYQEAFEISKKEMQPTHPIRLGLALNFSVFYYAILNSPEKACSLAKTAFDEAIAELDTLSEESYKDSTLIMQLLRDNLTLWTSDTQGDEAEAGEGGEN
modifications: left off: His6, end not stated, cleaved
For B6, the “ATPase activity (in words, compared with WT)” value in data set [3] is given as “made no difference to the ATPase activity”. In addition, in data set [1], the “migration on native PAGE / oligomeric state” value is given as “migrated as dimers”.

B7: 14-3-3ζ E180AN173V (natural protein, human, UniProt P63104 1-245, looked up)
chain: MDKNELVQKAKLAEQAERYDDMAACMKSVTEQGAELSNEERNLLSVAYKNVVGARRSSWRVVSSIEQKTEGAEKKQQMAREYREKIETELRDICNDVLSLLEKFLIPNASQAESKVFYLKMKGDYYRYLAEVAAGDDKKGIVDQSQQAYQEAFEISKKEMQPTHPIRLGLALVFSVFYYAILNSPEKACSLAKTAFDEAIAELDTLSEESYKDSTLIMQLLRDNLTLWTSDTQGDEAEAGEGGEN
For the molecule B7, in the data set “native gel or EMSA”, the “stoichiometry N” value stood at 2.

B8: 14-3-3ζ N173V (natural protein, human, UniProt P63104 1-245, looked up)
chain: MDKNELVQKAKLAEQAERYDDMAACMKSVTEQGAELSNEERNLLSVAYKNVVGARRSSWRVVSSIEQKTEGAEKKQQMAREYREKIETELRDICNDVLSLLEKFLIPNASQAESKVFYLKMKGDYYRYLAEVAAGDDKKGIVDQSQQAYQEAFEISKKEMQPTHPIRLGLALVFSVFYYEILNSPEKACSLAKTAFDEAIAELDTLSEESYKDSTLIMQLLRDNLTLWTSDTQGDEAEAGEGGEN
As for B8, the “stoichiometry N” value in the data set “native gel or EMSA” worked out at 2.

B9: 14-3-3ζ F117AN173V (natural protein, human, UniProt P63104 1-245, looked up)
chain: MDKNELVQKAKLAEQAERYDDMAACMKSVTEQGAELSNEERNLLSVAYKNVVGARRSSWRVVSSIEQKTEGAEKKQQMAREYREKIETELRDICNDVLSLLEKFLIPNASQAESKVAYLKMKGDYYRYLAEVAAGDDKKGIVDQSQQAYQEAFEISKKEMQPTHPIRLGLALVFSVFYYEILNSPEKACSLAKTAFDEAIAELDTLSEESYKDSTLIMQLLRDNLTLWTSDTQGDEAEAGEGGEN
B9: the “stoichiometry N” value in “native gel or EMSA” was determined as 2.

B10: E131AE180A: 14‐3‐3ζ double mutant (protein, UniProt P63104 1-245, looked up, variant E131A E180A)
14-3-3 protein zeta/delta: MDKNELVQKAKLAEQAERYDDMAACMKSVTEQGAELSNEERNLLSVAYKNVVGARRSSWRVVSSIEQKTEGAEKKQQMAREYREKIETELRDICNDVLSLLEKFLIPNASQAESKVFYLKMKGDYYRYLAAVAAGDDKKGIVDQSQQAYQEAFEISKKEMQPTHPIRLGLALNFSVFYYAILNSPEKACSLAKTAFDEAIAELDTLSEESYKDSTLIMQLLRDNLTLWTSDTQGDEAEAGEGGEN
Consider B10, for which the “ATPase activity (in words, compared with WT)” value in data set [3] is “decreased dramatically”.

B11: 14-3-3ζ E131AN173V (natural protein, human, UniProt P63104 1-245, looked up)
chain: MDKNELVQKAKLAEQAERYDDMAACMKSVTEQGAELSNEERNLLSVAYKNVVGARRSSWRVVSSIEQKTEGAEKKQQMAREYREKIETELRDICNDVLSLLEKFLIPNASQAESKVFYLKMKGDYYRYLAAVAAGDDKKGIVDQSQQAYQEAFEISKKEMQPTHPIRLGLALVFSVFYYEILNSPEKACSLAKTAFDEAIAELDTLSEESYKDSTLIMQLLRDNLTLWTSDTQGDEAEAGEGGEN
Take B11: in “native gel or EMSA”, the “stoichiometry N” value was determined as 2.

B12: 14-3-3ζ E131A (natural protein, human, UniProt P63104 1-245, looked up)
chain: MDKNELVQKAKLAEQAERYDDMAACMKSVTEQGAELSNEERNLLSVAYKNVVGARRSSWRVVSSIEQKTEGAEKKQQMAREYREKIETELRDICNDVLSLLEKFLIPNASQAESKVFYLKMKGDYYRYLAAVAAGDDKKGIVDQSQQAYQEAFEISKKEMQPTHPIRLGLALNFSVFYYEILNSPEKACSLAKTAFDEAIAELDTLSEESYKDSTLIMQLLRDNLTLWTSDTQGDEAEAGEGGEN
Turning to B12, in “native gel or EMSA”, the “stoichiometry N” value came out at 2.

B13: 14-3-3ζ D124A (natural protein, human, UniProt P63104 1-245, looked up)
chain: MDKNELVQKAKLAEQAERYDDMAACMKSVTEQGAELSNEERNLLSVAYKNVVGARRSSWRVVSSIEQKTEGAEKKQQMAREYREKIETELRDICNDVLSLLEKFLIPNASQAESKVFYLKMKGAYYRYLAEVAAGDDKKGIVDQSQQAYQEAFEISKKEMQPTHPIRLGLALNFSVFYYEILNSPEKACSLAKTAFDEAIAELDTLSEESYKDSTLIMQLLRDNLTLWTSDTQGDEAEAGEGGEN
For the molecule B13, the “stoichiometry N” value in the data set “native gel or EMSA” is 2.

B14: E131A (protein)
chain: MDKNELVQKAKLAEQAERYDDMAACMKSVTEQGAELSNEERNLLSVAYKNVVGARRSSWRVVSSIEQKTEGAEKKQQMAREYREKIETELRDICNDVLSLLEKFLIPNASQAESKVFYLKMKGDYYRYLAAVAAGDDKKGIVDQSQQAYQEAFEISKKEMQPTHPIRLGLALNFSVFYYEILNSPEKACSLAKTAFDEAIAELDTLSEESYKDSTLIMQLLRDNLTLWTSDTQGDEAEAGEGGEN
modifications: left off: His6, end not stated, cleaved
For B14, the “ATPase activity (in words, compared with WT)” value in data set [3] is given as “made no difference to the ATPase activity”. Also, in data set [1], the “migration on native PAGE / oligomeric state” value is “migrated as dimers”.

B15: 14-3-3ζ R55A (natural protein, human, UniProt P63104 1-245, looked up)
chain: MDKNELVQKAKLAEQAERYDDMAACMKSVTEQGAELSNEERNLLSVAYKNVVGAARSSWRVVSSIEQKTEGAEKKQQMAREYREKIETELRDICNDVLSLLEKFLIPNASQAESKVFYLKMKGDYYRYLAEVAAGDDKKGIVDQSQQAYQEAFEISKKEMQPTHPIRLGLALNFSVFYYEILNSPEKACSLAKTAFDEAIAELDTLSEESYKDSTLIMQLLRDNLTLWTSDTQGDEAEAGEGGEN
On to B15, for which, in the data set “native gel or EMSA”, the “stoichiometry N” value was found to be 2.
